Reference: PMC2804273 (Journal of Medicinal Chemistry, 2009)

Test system: BSF T. brucei brucei strain Lister 427
Assay: Alamar blue viability test, cytotoxicity against cultured parasites
Assay type: cell-based, Trypanosoma brucei brucei
Settings: ED50 determined in the presence of sub-ED50 MTX (0.5-2.5 μM)
How it was run: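 Bloodstream-form T. brucei brucei Lister 427, grown at 37 °C and 5% CO2 in HMI-9 with 10% fetal calf serum, high folate left unreduced, and neomycin pressure to keep T7 polymerase and tetracycline repressor. […] Values are mean ± std dev (n = 4). Synergy was judged by comparing the area under the slope with half the product of the two ED50 values.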

N#Cc1c(-c2ccc3c(c2)OCO3)[nH]c2nc(N)[nH]c(=O)c12 [compound 13]
Interaction in combination with MTX (synergy): acts synergistically

CCc1nc(N)nc(N)c1-c1ccc(Cl)cc1 [PYR, pyrimethamine]
Interaction in combination with MTX (synergy): does not act synergistically
